Experimental data reported in ChEMBL document CHEMBL3085766, “Synthesis, ex vivo and in silico studies of 3-cyano-2-pyridone derivatives with vasorelaxant activity” (Eur J Med Chem, 2013).

Key:
Aorta [1] = experiment: Vasorelaxant activity in rat endothelium-intact thoracic aortic ring assessed as inhibition of noradrenaline-induced contraction; format: functional, tissue-based
In short: (§1)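 Isometric tension of isolated rat thoracic aorta rings, endothelium intact or removed, recorded with a force transducer. After stabilization, rings were challenged with […] for 10 min and washed in fresh Krebs solution. This was done three times at 30-min intervals. Endothelial status was confirmed by […] relaxation in the last contraction. Rings were then contracted with NA and given quarter-log cumulative concentrations; EC50 derived.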

Aorta [2] = experiment: Vasorelaxant activity in rat endothelium-denuded thoracic aortic ring assessed as inhibition of noradrenaline-induced contraction relative to control; format: functional; in short: as §1
Aorta [3] = experiment: Vasorelaxant activity in rat endothelium-intact thoracic aortic ring assessed as inhibition of noradrenaline-induced contraction relative to control; format: functional; in short: as §1
Aorta [4] = experiment: Vasorelaxant activity in rat endothelium-denuded thoracic aortic ring assessed as inhibition of noradrenaline-induced contraction; format: functional, tissue-based; in short: as §1

Structure (SMILES) | EC50 (Aorta [1]) [µM] | Efficacy (Aorta [2]) [%] | Efficacy (Aorta [3]) [%] | EC50 (Aorta [4]) [µM] | inhibition (Aorta [4])
CCOC(=O)c1c(C)[nH]c(=O)c(C#N)c1-c1ccc([N+](=O)[O-])cc1 | 7 | 95 | 98 | 8.2 | Dose-dependent effect
CCOC(=O)c1c(C)[nH]c(=O)c(C#N)c1-c1cccs1 | 5 | 99 | 100 | 12 | Dose-dependent effect
COC(=O)C1=C(C)NC(C)=C(C(=O)OC)C1c1ccccc1[N+](=O)[O-] [NIFEDIPINE] | – | 97 | – | 0.03 | –
CCOC(=O)c1c(C)[nH]c(=O)c(C#N)c1-c1ccncc1 | 270 | 86.4 | 85.47 | 178 | Dose-dependent effect
CCOC(=O)c1c(C)[nH]c(=O)c(C#N)c1-c1ccc([N+](=O)[O-])cc1[N+](=O)[O-] | 4.4 | 99 | 97 | 3.6 | Dose-dependent effect
C[N+](C)(C)CCOC(N)=O.[Cl-] [CARBACHOL] | 0.3 | – | 74.06 | – | –
CCOC(=O)c1c(C)[nH]c(=O)c(C#N)c1-c1cccc(Cl)c1 | 85 | 99 | 97 | 62 | Dose-dependent effect
CCOC(=O)c1c(C)[nH]c(=O)c(C#N)c1-c1ccco1 | 22 | 93 | 100 | 31 | Dose-dependent effect
